The values that follow come from ChEMBL document CHEMBL1124483 (J Med Chem, 1989).

The data set in a line: Lethal dose of the compound, when administered intraperitoneally in mice. The class given is toxicity, organism-based. To be noted: mouse, in vivo, ip. An outline of the steps:
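Male Swiss Webster mice (15–20 g), five per dose level, at least four dose levels, given ip injection (0.10 mL/10 g) in normal saline or saline/phosphate-buffered saline, with EtOH up to 2.5% final for some; solvent-only control group.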

SMILES strings stand for the structures.

`CC(C)(C)[C@H]1CC[C@@H](O)[C@H](N2CCC(c3ccccc3)CC2)C1` displayed an LD50 of 5.7 µmol/kg.

In turn, `OC1CCCC1N1CCC(c2ccccc2)CC1` (stereo not given) registered an LD50 above 200 µmol/kg.

`CC(=O)Nc1cccc2c1CC(N1CCC(c3ccccc3)CC1)C(O)C2` (stereo not given) had an LD50 of 1.7 µmol/kg.

`OC1CCCCC1N1CCC(Cc2ccccc2)CC1` (stereo not given): the LD50 is above 180 µmol/kg.

As for `OC1Cc2ccccc2CC1N1CCC(c2ccccc2)CC1` (stereo not given), the LD50 stood at 1.2 µmol/kg.

For the compound `CC1(O)CCCC[C@H]1N1CCC(c2ccccc2)CC1` (stereo not given in full), the LD50 is above 180 µmol/kg.

In turn, `OC1CCCCC1N1CC=C(c2ccc(Cl)cc2)CC1` (stereo not given) returned an LD50 above 340 µmol/kg.

The compound `O[C@H]1CCCC[C@@H]1N1CCC(c2ccccc2)CC1` showed an LD50 above 190 µmol/kg.

For `CO[C@H]1CCC[C@@H](N2CCC(c3ccccc3)CC2)[C@@H]1O`, the LD50 is 240 µmol/kg.

With `C[N+]1(C2CCCCC2O)CCC(c2ccccc2)CC1` (stereo not given), the LD50 is above 180 µmol/kg.

For `CCC(O)CN1CCC(c2ccccc2)CC1` (stereo not given), the LD50 is 300 µmol/kg.

As to `OC1CC2CCCCC2CC1N1CCC(c2ccccc2)CC1` (racemic), the LD50 was determined as 2 µmol/kg.

`OC1CCCCC1N1CCC(c2ccccc2)CC1` (racemic): the LD50 turned out to be 16 µmol/kg.

Compound `COc1ccccc1N1CCN(C2CC3CCCCC3CC2O)CC1` (racemic; 68) registered a median lethal dose (LD50) of 12 µmol/kg.

For the compound `O[C@@H]1CCCC[C@H]1N1CCC(c2ccccc2)CC1` [VESAMICOL], the 50% lethal dose (LD50) came to 12 µmol/kg.
